Results on 1 compound are retold here after ChEMBL document CHEMBL4011629, “New Disubstituted Quindoline Derivatives Inhibiting Burkitt's Lymphoma Cell Proliferation by Impeding c-MYC Transcription” (J Med Chem, 2017).

A word on the T/C: it is the result in the treated group divided by that in the control group, in per cent. For orientation: Kd means the free concentration of one partner at which half of the binding sites on the other are occupied at equilibrium, for simple one-to-one binding.

The subject of data set [1] is Raji. The experiment in a line: Induction of apoptosis in human Raji cells assessed as necrotic cells at 0.5 uM after 12 hrs by Annexin V-FITC/propidium iodide staining based flow cytometry relative to control. Format: functional. Summed up:
(§1)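 RAJI cells exposed to compound or control medium for 12 or 48 h were washed in PBS and resuspended in binding buffer. They were stained with FITC annexin V and PI for 15 min in the dark, and fluorescence was measured by flow cytometry.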
A general note: In flow cytometry, cells or beads pass a laser one at a time.

The subject of data set [2] is Raji. Description: Antitumor activity against human Raji cells xenografted in NOD/SCID nude mouse assessed as reduction in tumor volume at 30 mg/kg, ip administered once daily for 2 weeks relative to control. It counts as functional. In outline: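 NOD/SCID mice were implanted subcutaneously in the underarm with RAJI cells (5 × 10^6 per 100 μL of RPMI 1640 with 10% serum). Tumours reached […] after 1 week, and mice were then randomised. […] Tumour volume was recorded daily and tumour weight at the end.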
(In general: Xenograft models place foreign cells or tissue in a host animal.)

Data set [3] deals with Raji. Description: Cell cycle arrest in human Raji cells assessed as accumulation at G0/G1 phase after 48 hrs by propidium iodide staining based flow cytometry (reference value: 38.5%). Format: functional.
For data set [4], the system named is Raji. Description: Induction of apoptosis in human Raji cells assessed as downregulation of CDK4 expression after 12 hrs by Western blot method. Format: functional, cell-based. Summed up:
(§2)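 After compound exposure (12 h for cell-cycle and apoptosis markers), RAJI cells were lysed in 1% NP-40 buffer. Protein at 50 μg per lane was run on 3–12% SDS-PAGE and transferred to nitrocellulose. Blots were probed with primary antibodies (GAPDH as loading reference) and detected with an HRP secondary and enhanced chemiluminescence.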

Data set [5] concerns Raji. The experiment in a line: Cell cycle arrest in human Raji cells assessed as accumulation at G0/G1 phase after 12 hrs by propidium iodide staining based flow cytometry (reference value: 38.5%). It counts as functional.
The test system of data set [6] is Raji. The experiment in a line: Induction of apoptosis in human Raji cells assessed as late apoptotic cells at 1 uM after 12 hrs by Annexin V-FITC/propidium iodide staining based flow cytometry relative to control. Format: functional. In outline: as §1
Data set [7] is filed under the species Homo sapiens. The experiment in a line: Stabilization of c-Myc G-quadruplex DNA in human Raji cells assessed as downregulation of c-Myc protein level after 6 hrs by Western blot method. It counts as cell-based. Summed up: (§3)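 Western blot of RAJI cells treated either with 1 μM for 6, 12, 24 and 48 h or with graded concentrations for 6 h. Lysed in 1% NP-40, 50 μg protein/lane on 3–12% SDS-PAGE, nitrocellulose, probed for c-MYC, NM23-H2, GAPDH loading control, HRP secondary with ECL; untreated control, three replicates.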

Data set [8] can be described thus: Selectivity ratio of Kd for 5'-FAM labeled duplex DNA (unknown origin) to Kd for 5'-FAM labeled c-Myc Pu27 G-quadruplex DNA (unknown origin). Summed up:
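MST binding: FAM-Pu27 or FAM-duplex oligo at 10 μM in 10 mM Tris-HCl pH 7.4 with 150 mM KCl, annealed 95 °C 5 min, slow-cooled, held 4 °C overnight. Ligand titrated as a 12-point series, 0–20 μM for G4 or up to 200 μM for duplex. KD fitted with Hill model; three replicates.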

Data set [9] has as its system Raji. Description: Cell cycle arrest in human Raji cells assessed as accumulation at S phase after 48 hrs by propidium iodide staining based flow cytometry (reference value: 32.2%). It counts as functional.
Data set [10] concerns Raji. Description: Induction of apoptosis in human Raji cells assessed as late apoptotic cells at 0.5 uM after 12 hrs by Annexin V-FITC/propidium iodide staining based flow cytometry relative to control. Format: functional. In outline: as §1
Data set [11] concerns Raji. Description: Cell cycle arrest in human Raji cells assessed as accumulation at G0/G1 phase after 6 hrs by propidium iodide staining based flow cytometry (reference value: 38.5%). Format: functional.
The subject of data set [12] is Raji. The experiment in a line: Induction of apoptosis in human Raji cells assessed as necrotic cells at 1 uM after 48 hrs by Annexin V-FITC/propidium iodide staining based flow cytometry relative to control. It counts as functional. In outline:
as §1

The subject of data set [13] is Raji. Description: Induction of apoptosis in human Raji cells assessed as downregulation of Cyclin D3 expression after 12 hrs by Western blot method. It counts as functional, cell-based. In outline: as §2
(In general: In western blotting, separated proteins are transferred to a membrane and probed.)

The test system of another data set is Mus musculus. Description: Toxicity in NOD/SCID nude mouse xenografted with human Raji cells assessed as reduction in viscera weight at 15 to 30 mg/kg, ip administered once daily for 2 weeks measured every day during compound dosing. It counts as organism-based. As to conditions: in vivo, 336 h. Summed up: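 NOD/SCID mice implanted subcutaneously in the underarm with 5 × 10^6 RAJI cells in 100 μL RPMI 1640 with 10% serum; tumours grown about 1 week, then mice randomized. Body weight recorded daily; organ weights taken at end.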

Data set [14] deals with Raji. Description: Induction of apoptosis in human Raji cells assessed as upregulation of p27 expression up to 4 uM after 12 hrs by Western blot method. It counts as functional, cell-based. In outline: as §2
A short description of data set [15]: Binding affinity to 5'-FAM labeled c-Myc Pu27 G-quadruplex DNA (unknown origin) in presence of K+ ions by MST analysis. Summed up: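 The DNA was annealed at 95 °C for 5 min, slowly cooled and held at 4 °C overnight. Ligand was run as a 12-point series, 0–20 μM for Pu27 and up to 200 μM for duplex. MST was measured, and KD was fitted to a Hill model from three replicates.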

The subject of data set [16] is Raji. Description: Antiproliferative activity against human Raji cells measured every 3 days up to 15 days. Format: functional, cell-based. In outline: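 RAJI cells (1.0 × 10^5 per well, six-well plates) were exposed every 3 days to a subcytotoxic ligand concentration or 0.1% DMSO. At each point cells were counted and viability checked, then flasks were reseeded at 1.0 × 10^5 cells. This continued for 15 days.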

Data set [17] is filed under the species Homo sapiens. Description: Stabilization of c-Myc G-quadruplex DNA in human Raji cells assessed as downregulation of c-Myc protein level at 1 uM by Western blot method. As to conditions: TDE = time-dependent effect. It counts as cell-based. Summed up: as §3
Data set [18] has as its system Raji. Description: Cell cycle arrest in human Raji cells assessed as accumulation at G0/G1 phase after 24 hrs by propidium iodide staining based flow cytometry (reference value: 38.5%). It counts as functional.
The species entered for data set [19] is Homo sapiens. The experiment in a line: Stabilization of c-Myc G-quadruplex DNA in human Raji cells assessed as downregulation of c-Myc mRNA level at 2 uM after 12 hrs by RT-PCR method relative to control. It counts as cell-based. In outline: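 RAJI, CCRF-CEM and U266B1 grown in RPMI 1640 with 10% fetal calf serum at 37 °C, plated at 1 × 10^6 cells/well overnight, then treated 12 h with 4, 2, 1 or 0.5 μM (DMSO control). RNA (2 μg) reverse-transcribed with oligo dT18/M-MLV; c-MYC, NM23-H2 and β-actin amplified by real-time PCR, checked on 1.5% agarose.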

Data set [20] has as its system Raji. The experiment in a line: Cell cycle arrest in human Raji cells assessed as accumulation at S phase after 24 hrs by propidium iodide staining based flow cytometry (reference value: 32.2%). Format: functional.
The species entered for data set [21] is Homo sapiens. Description: Stabilization of c-Myc G-quadruplex DNA in human Raji cells assessed as decrease in amplification of exon-1 after 12 hrs by RT-PCR method. It counts as cell-based. In outline:
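Exon-specific assay: RAJI and CA46 cells exposed to various ligand concentrations for 12 h; total RNA (2 μg) reverse-transcribed with oligo dT18 and M-MLV (42 °C 1 h). c-MYC exon 1 and exon 2, NM23-H2 and β-actin amplified by real-time PCR, products run on 1% agarose; untreated cells as control; three repeats, two-tailed unpaired t test.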

In data set [22] the test system is Raji. The experiment in a line: Induction of apoptosis in human Raji cells assessed as early apoptotic cells at 0.5 uM after 48 hrs by Annexin V-FITC/propidium iodide staining based flow cytometry (reference value: 1.8%). It counts as functional. Summed up: as §1

Active and inactive are the calls of the source. The calls are words filed in the database; no cut-off is given here.

In the case of `CN(C)CCCNc1c2ccccc2nc2c1oc1ccc(OCC3CCN(C)CC3)cc12`, the Activity with Raji [1] was 0%; with Raji [3] it was 57.1%; in the data set on Raji [4], “Dose-dependent effect”; in the data set on Raji [5], 60.2%; with Raji [6] it was 0.3%; in the data set listed under Homo sapiens [7], “Dose-dependent effect”. Besides, the Activity in the data set on Raji [9] was 21.4%; with Raji [10], 0.2%; in the data set on Raji [11], 50.2%; in the data set on Raji [12], 0%; in the data set with Raji [13], “Dose-dependent effect”; in the data set on Mus musculus, “Non-Toxic”. The Activity result was “Dose-dependent effect” in the data set with Raji [16]; “Tde” in the data set listed under Homo sapiens [17]; 56.3% in the data set with Raji [18]; greater than 80% in the data set listed under Homo sapiens [19]; 19.4% in the data set on Raji [20]; “Dose-dependent effect” in the data set filed under Homo sapiens [21]. Further, the Activity with Raji [22] is 12.2%. Moreover, in the data set with Raji [2], the T/C worked out at 26.6%. For the same compound, the Selectivity ratio in data set [8] amounted to 8. The outcome with Raji [14] was Active. In addition, the Kd in data set [15] stood at 1300 nM.
